In the library only some 2.2% were active in any assay of this set; here they are far more common.
Insulin prom inh: TRM-6 insulin promoter activity inhibition. 130,000 tested, 0.9% active. inhibition, % at 2 µM. TRM-6 cells (human fetal islet line), insulin promoter-eGFP reporter, imaging; reporter expression induced with tamoxifen. AID 1273;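 active = inhibition above the mean plus 3 SD, with well images judged a real hit on visual review, cut at about 60% in these data, passing the limit was not always enough; inconclusive = inhibition over the cutoff but images rejected on review; inactive = inhibition not above the cutoff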
Insulin prom up: MIN6 insulin promoter up-regulation; MIN6 insulin promoter-GFP reporter, high-content imaging; active compounds read high; AID 1625; z-score at 5 µM; 190,000 tested, 0.3% active;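 active = z-score above 3 at 5 µM with at least 500 cells counted in the well; inconclusive = wells under 500 cells, flagged as cytotoxic or low count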
RBBP9 inhibitor: human RBBP9 hydrolase inhibition | recombinant RBBP9, FP-Rh probe fluorescence polarization | inhibition, % at 7.94 µM | 220,000 tested, 0.2% active | O75884;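 active = inhibition above the campaign mean of all tested compounds plus 3 SD, cut at about 14% in these data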
Target sequence (O75884 whole entry, looked up): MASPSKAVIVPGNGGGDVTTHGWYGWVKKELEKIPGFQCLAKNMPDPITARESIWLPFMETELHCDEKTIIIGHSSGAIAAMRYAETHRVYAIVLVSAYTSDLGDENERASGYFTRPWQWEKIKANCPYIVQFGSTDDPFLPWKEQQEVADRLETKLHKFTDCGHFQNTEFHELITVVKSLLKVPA
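Measured by – fluorescence polarization · Test system – RBBP9 protein · Input – 2.5 µM RBBP9 dispensing solution, before mixing · Measure – percent inhibition from mP, scaled between DMSO and no-protein wells · Benchmarks – DMSO-treated enzyme wells and wells lacking RBBP9 · Times – preincubation 30 min plus labeling 45 min at 25 °C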
MDM2 E3 inh: Mdm2 E3 ligase (human) inhibition; Q00987; cell-based MDM2 ubiquitination luciferase reporter, 2 h; 0 = plate control, 100 = twice control, blank-subtracted; signal enhancement, % at 5 µM; 210,000 tested, 0.11% active; AID 1230;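 active = signal enhancement of 30% or more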;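 note: luminescence tracks abundance of the self-degrading MDM2-luciferase fusion protein; higher signal means inhibition of MDM2 E3 ligase activity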
Target sequence (Q00987 whole entry, looked up, the tested form may be a part): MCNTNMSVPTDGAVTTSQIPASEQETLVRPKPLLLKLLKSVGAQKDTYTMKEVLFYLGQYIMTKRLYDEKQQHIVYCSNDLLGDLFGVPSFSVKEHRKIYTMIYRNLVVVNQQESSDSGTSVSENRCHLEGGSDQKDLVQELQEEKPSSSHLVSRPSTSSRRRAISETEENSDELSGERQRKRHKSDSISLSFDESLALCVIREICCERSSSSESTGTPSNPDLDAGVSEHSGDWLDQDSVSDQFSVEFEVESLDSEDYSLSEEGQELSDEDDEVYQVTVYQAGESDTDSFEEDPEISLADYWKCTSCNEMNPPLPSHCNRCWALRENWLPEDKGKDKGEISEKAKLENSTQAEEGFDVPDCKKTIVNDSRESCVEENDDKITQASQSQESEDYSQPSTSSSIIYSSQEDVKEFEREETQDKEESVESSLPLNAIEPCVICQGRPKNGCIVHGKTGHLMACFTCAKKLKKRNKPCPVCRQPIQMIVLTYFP
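Test system: stable mammalian line carrying autodegrading MDM2–luciferase fusion reporter; quantity: 2000 cells in each well; times: 4 h cell settling then 2 h compound exposure, 37 °C; detection: luminescence with SteadyLite reagent, 15 min at room temperature; evaluation: percent signal gain over controls, blank-subtracted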
Wee1 degr inh: inhibitors of human Wee1 degradation. P30291. HeLa Luc-Wee1K328M stability, luciferase luminescence; 100% = proteasome inhibitor MG132 effect. reporter increase, % at 5 µM. 220,000 tested, 1.2% active;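 active = activation above the mean of all tested compounds plus 3 SD, set per screening run, cut at about 8.8% in these data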;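 note: cells exposed to compound for 20 h before luminescence read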
Hsp70 activator: switches on Hsp70 transcription; HeLa Hsp70 promoter luciferase reporter, luminescence; scaled: vehicle 0, proteasome-inhibitor control 100%; activation, % at 10 µM; 200,000 tested, 0.04% active; AID 1203;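 active = activation above the mean across all tested compounds plus 3 SD, cutoff set per campaign, cut at about 5.5% in these data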
Each line names hits and unclear results; the compound was inactive in the other large screens.

COC(=O)c1c(N2C(=O)Nc3ccccc3N2O)sc2c1CCCC2	Insulin prom inh 69
O=C(NCCN1CCOCC1)C1CCN(S(=O)(=O)N2CCCC2)CC1	none
CCn1c(COc2cccc3cccnc23)nnc1SC(F)F	none (no result: Insulin prom inh)
O=S(=O)(Nc1ccc(S(=O)(=O)Nc2ccccc2)cc1)c1ccccc1	Wee1 degr inh 9.2
CC(=O)N1CCN(C(=O)c2cc(C)nc3ccccc23)CC1	Insulin prom inh 70.6
COc1cccc(NC(=O)N2CCCC2)c1	none
Cc1ccc(N=Nc2c(C)[nH][nH]c2=O)c(C)c1	Insulin prom inh 73
COc1ccc(-c2cc(C(F)(F)F)nc(S(=O)(=O)CCCC(=O)Nc3cccnc3Cl)n2)cc1OC	MDM2 E3 inh 34
CC(=O)Nc1ccccc1NC(=O)C/C(C)=N/NC(=O)c1ccncc1	Wee1 degr inh 9.3 (no result: Insulin prom inh)
N/C(=N\c1nc(CSc2ccccn2)cc(=O)[nH]1)Nc1ccc(Cl)cc1Cl	none (no result: Insulin prom inh, MDM2 E3 inh, Hsp70 activator)
COc1cccc(NC(=O)CSCC(=O)Nc2ccccc2)c1	none (no result: Insulin prom up)
COC(=O)CCS(=O)(=O)c1nc(-c2ccccc2)cc(C(F)(F)F)n1	none (no result: Insulin prom up)
COc1ccc(OCCn2nnc(-c3ccc(Cl)cc3)n2)cc1	Wee1 degr inh 15.9 (no result: Insulin prom inh)
CCCCN(CCCC)C(=O)C[n+]1cccc(/C=N/O)c1	Insulin prom inh 71
O=c1oc2ccccc2cc1N1CCOCC1	Wee1 degr inh 9.3
NC(=O)Nc1ccc(C(=O)OCC(=O)NC2CCCCC2)cc1	none
Cc1cccc2sc(NC(=O)C3CCCN(S(=O)(=O)c4cccc5nonc45)C3)nc12 (stereo not given)	Insulin prom up 6.61
Cc1oc(-c2ccccc2F)nc1CS(=O)(=O)CC(=O)NCc1ccco1	Wee1 degr inh 9.2 (no result: Insulin prom inh)
CCS(=O)(=O)n1nc(-c2ccco2)nc1SC	none
O=C1Nc2ccccc2N(O)N1c1cc(-c2ccccc2)[nH]n1	Insulin prom inh 85
Clc1ccc2c(N/N=C/c3cccnc3)ccnc2c1	Insulin prom inh 93
CC(NC(=O)c1cccc(S(=O)(=O)N(C)C)c1)c1nc2ccccc2[nH]1 (stereo not given)	none (no result: Insulin prom inh)
c1ccc(CNc2nc(-c3cccs3)nc3ccccc23)nc1	Insulin prom inh 92
COc1c(S(=O)(=O)N2CCN(c3ccc(F)cc3)CC2)ccc(Cl)c1Cl	Insulin prom inh 74
CCc1cc2c(CN3CCN(CCO)CC3)cc(=O)oc2cc1O	Insulin prom up 3.59
c1ccc(-c2noc(-c3cccnc3)n2)nc1	Insulin prom inh 89
O=C1CN(c2cc(Cl)cc(Cl)c2)C(=O)CN1/N=C/c1cccnc1	MDM2 E3 inh 77 (no result: Insulin prom inh, Hsp70 activator)
O=c1c2ccsc2ncn1Cc1ccccc1F	Wee1 degr inh 15
CCOC(=O)c1[nH]c(C)c(C(=O)NCc2ccc(C)cc2)c1C	none (no result: Insulin prom inh)
CCOC(=O)c1ccc2nc(Nc3nc4ccc(F)cc4s3)sc2c1	none
CC(C)c1ccc(NC(=O)C2C3C=CC4(CN(CCCN5CCOCC5)C(=O)C24)O3)cc1 (stereo not given)	none
CSc1nc(-c2ccco2)nn1C(=O)c1ccco1	none (no result: Insulin prom inh)
CCCCn1c(=O)[nH]c2nc3cc(N)ccc3nc2c1=O	Insulin prom up 4.8 (no result: Insulin prom inh)
CCN(CC)S(=O)(=O)c1ccc2nc(NC(=O)c3ccco3)sc2c1	Wee1 degr inh 9.6 (no result: Insulin prom inh, MDM2 E3 inh)
Cn1c(SCc2cc(=O)n3cc(Br)ccc3n2)nnc1C1COc2ccccc2O1 (stereo not given)	none (no result: Insulin prom inh)
CC(C)NC(=O)N1CCN(c2ccncc2S(=O)(=O)N2CCOCC2)CC1	Insulin prom up 5.83
CCCOc1ccc(/C=N/Nc2ccccc2[N+](=O)[O-])c(OCCC)c1	Insulin prom inh 84
CC(CNS(=O)(=O)c1cc(Cl)ccc1Cl)CN(C)C (stereo not given)	none
CCn1c(COc2ccccc2C)nnc1SCC(=O)CC(=O)Nc1ccccc1	Wee1 degr inh 12
COc1ccc(OC)c(NC(=O)CSc2ncccc2C(=O)O)c1	none (no result: Insulin prom up)
COc1cccc(NC(=S)N2CCN(C/C=C/c3ccccc3)CC2)c1	none
COc1ccc(-n2nnc3c(SCC(=O)c4ccccc4)ncnc32)cc1	none
Cc1c(-c2nc(N)nc(Nc3ccccc3)n2)oc2ccccc12	Wee1 degr inh 10.0 (no result: Insulin prom inh)
COc1cccc(NC(=O)Cn2c(=O)n(-c3ccccc3)c(=O)c3sccc32)c1	none (no result: Insulin prom inh)
Cc1cccn2c(CNCCCn3ncc4ccccc43)c(C(=O)N3CCCCC3)nc12	Wee1 degr inh 10 (no result: Insulin prom up)
O=C(c1ccc(Cl)cc1)N1CCCCC(Cl)C1=O (stereo not given)	none
N#Cc1ccc(C23CC4(C2)[C@H](CN(Cc2ccc(C(F)(F)F)cc2)[C@@H]4c2ccccc2)C3c2ccc(Cl)nc2)cc1 (stereo not given in full)	none (no result: Insulin prom inh, RBBP9 inhibitor, Wee1 degr inh, Hsp70 activator)
Cc1ccc(/C=N/Nc2ccnc3cc(Cl)ccc23)c(C)c1	none (no result: Insulin prom inh)
Cc1ccc(Nc2nnc(SCC3CCCCO3)s2)cc1 (stereo not given)	MDM2 E3 inh 848 (no result: Insulin prom inh)
CCOC(=O)c1c(C)nc(-c2ccccc2)nc1NC(=O)CC	Insulin prom inh 71
COc1ccc(N2CCN(S(=O)(=O)/C=C/c3ccccc3)CC2)cc1	Wee1 degr inh 9.3 (no result: Insulin prom inh)
COC(=O)C1=C(C)N=C2SC(C#N)=C(N)N2C1c1cccc(OC)c1 (stereo not given)	Insulin prom inh 100
CNC(=O)NC(=O)CSc1nnc(C(F)(F)F)n1C	none
COc1ccc(CC(=O)NNS(=O)(=O)c2ccccc2)cc1OC	none
O=C(c1cc2ccccc2oc1=O)N1CCN(c2ccccn2)CC1	none (no result: Insulin prom inh)
COc1cccc(NC(=O)CSC2=C(C#N)C(c3ccco3)C3=C(CCCC3=O)N2)c1 (stereo not given)	Wee1 degr inh 10 (no result: Insulin prom inh)
O=C(NN=C1CCCC1)c1n[nH]c2c1CCC2	Wee1 degr inh 11 (no result: Insulin prom inh, Insulin prom up, MDM2 E3 inh)
COc1ccc(NC(=O)N2CCN(c3cccc(C(F)(F)F)c3)CC2)cc1	Insulin prom inh 75 (no result: Insulin prom up)
c1ccc2nc(-c3nc4ccccc4[nH]3)ccc2c1	none
CC1(NC(=O)C2CCCCC2)CCS(=O)(=O)C1 (stereo not given)	none (no result: Insulin prom inh)
Cc1cc(NC(=S)N(Cc2ccc(Br)cc2)Cc2ccc(C(=O)O)cc2)ccc1Cl	Insulin prom up 3.8 (no result: Insulin prom inh)
COc1ccc(-c2csc(Nc3ccccc3)[n+]2CC(O)c2ccc([N+](=O)[O-])cc2)cc1 (stereo not given)	Wee1 degr inh 9.3 (no result: Insulin prom inh, Hsp70 activator)
O=C(NCCN1C(=O)S/C(=C/c2cccnc2)C1=O)C1CC(=O)N(Cc2ccccc2)C1 (stereo not given)	none
CC[N+]1(CC)CC2=Cc3c(ccc4ccccc34)C(C)C2C1 (stereo not given)	none (no result: Insulin prom inh, Hsp70 activator)
Cc1cccn2c(CNCCSc3nccn3C)c(C(=O)N3CCCCC3)nc12	Wee1 degr inh 8.9 (no result: Insulin prom inh, Hsp70 activator)
N#Cc1ccsc1NC(=O)COc1ccc(-c2nnco2)cc1	Insulin prom inh 65
CCOC(=O)N1CCN(C(=O)NC2CCCCC2)CC1	Insulin prom up 3.7
C/C(CC(=O)Nc1ccc(N(C)C)cc1)=N\NC(=O)c1ccncc1	none

Bioassay records (PubChem)
